Screening results from PubChem BioAssay.
CHO parental Ca: ATP-evoked calcium signal inhibitors, parental CHO, primary screen, counter-screen for OX1R antagonist project, cell-based, fluorescence, Fluo-8 calcium dye. parental CHO-K1, ATP-induced calcium, Fluo-8 fluorescence. inhibition, % at 5.6 µM. 330,000 compounds, 0.63% hits;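 active means inhibition above that plate's mean sample inhibition plus 3 SD, cut at about 26% in these data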;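 further: 0% = ATP-challenged DMSO wells and 100% = DMSO wells without ATP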
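Test system: untransfected parental CHO cell line. Compound: one dose, 5.6 µM nominal. Detection: intracellular calcium via Fluo-8 no-wash fluorescent dye. Measure: % inhibition. Benchmarks: ATP-challenged DMSO wells low, unchallenged DMSO wells high.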
TRPML3 agonist: human TRPML3 channel agonists, primary screen, cell-based, HEK293 TRPML3-YFP, Fluo-8 calcium fluorescence, 3 µM; 220,000 compounds, 0.29% hits; 100% = the carbachol control signal; Mucolipin-3 (Homo sapiens), Q8TDD5; AID 1448, 2008; activation, % at 3 µM;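 active means activation above its plate's cutoff, the mean activation of the plate's test wells plus 3 SD, cut at about 12% in these data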;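 further: 0% = DMSO only wells and 100% = carbachol wells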
Target sequence (Q8TDD5 whole entry, looked up): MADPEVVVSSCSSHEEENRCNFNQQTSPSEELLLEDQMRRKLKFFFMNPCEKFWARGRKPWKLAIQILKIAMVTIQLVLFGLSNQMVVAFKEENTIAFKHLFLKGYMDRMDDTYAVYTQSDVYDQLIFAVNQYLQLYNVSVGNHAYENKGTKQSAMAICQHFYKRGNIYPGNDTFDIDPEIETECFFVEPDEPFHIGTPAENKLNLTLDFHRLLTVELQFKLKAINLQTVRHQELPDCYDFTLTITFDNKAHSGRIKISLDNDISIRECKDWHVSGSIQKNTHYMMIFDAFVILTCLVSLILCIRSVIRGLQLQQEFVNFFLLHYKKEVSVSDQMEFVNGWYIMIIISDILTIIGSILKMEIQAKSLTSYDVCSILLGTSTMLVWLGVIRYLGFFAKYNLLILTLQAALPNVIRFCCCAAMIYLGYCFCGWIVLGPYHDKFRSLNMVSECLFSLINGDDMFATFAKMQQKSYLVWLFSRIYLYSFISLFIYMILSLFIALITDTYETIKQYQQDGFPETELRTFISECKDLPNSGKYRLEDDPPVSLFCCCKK
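Test system – HEK293 line with stable expression of human TRPML3-YFP channel · Control set – carbachol 87 µM final as high control (100%), DMSO as low control (0%) · Signal – Fluo-8 calcium dye fluorescence, ex 470-495, em 515-575 nm · Incubation – 1-h 37 °C dye load, 5-s basal, 120-s post-compound reads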
OX1R antag-1: antagonists of human orexin 1 receptor (OX1R); AID 485270, 2010; Orexin/Hypocretin receptor type 1 (Homo sapiens), O43613; inhibition, % at 6.6 µM; 330,000 compounds, 1.8% hits; OX1R-expressing cells, FRET antagonist read-out; in the data active means inhibition mostly above about 38%, no sharp cut-off; inactive means mostly below about 40%;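 further: 0% = agonist challenge alone and 100% = reference antagonist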
GPR7 antag: GPR7 receptor antagonists, primary screen, cell-based, fluorescence, single concentration; AID 1861, 2009; Neuropeptides B/W receptor type 1 (Homo sapiens), P48145; GPR7-expressing cells, fluorescence antagonist assay; 290,000 compounds, 1.1% hits; inhibition, % at 4.4 µM; in the data active means inhibition above about 16%, passing the limit was not always enough;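 further: cells stimulated with the agonist NPW; 0% = agonist with vehicle and 100% = vehicle without agonist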
TRPN1 ag: zebrafish TRPN1 channel agonists, primary screen, cell-based, HEK293, calcium fluorescence. activation, % at 3 µM. HEK293 zebrafish TRPN1-YFP, Fluo-8 calcium fluorescence; 100% = response to 87 µM carbachol. transient receptor potential cation channel N1 (TRPN1/NompC), Danio rerio. 220,000 compounds, 0.18% hits;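 active means activation above its plate's cutoff, the mean activation of test wells on that plate plus 3 SD, cut at about 19% in these data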;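 further: 0% = DMSO alone and 100% = 87 µM carbachol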
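Material: zebrafish TRPN1-YFP in HEK293 cells. Doses: one dose of 3 µM, 0.3% DMSO. Incubation: dye 1 h 37 °C plus 30 min RT. Measured by: intracellular calcium fluorescence with Fluo-8.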
OX1R antag-2: OX1R (HCRTR1) antagonists, primary screen, fluorescence, CHO/OX1R cells, Fluo-8 calcium, orexin A. Orexin/Hypocretin receptor type 1 (Homo sapiens), O43613. Fluo-8 calcium fluorescence. inhibition, % at 5 µM. 330,000 compounds, 0.43% hits;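 active means inhibition above its plate's threshold, mean inhibition of all tested compounds on the plate plus 3 SD, cut at about 37% in these data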;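 further: 0% = orexin A challenge wells and 100% = SB-334867-A antagonist wells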
* marks the source's active call; other numbers are inactive results. Compounds with a hit are over-represented: about 3.2% of the library has one in this group of screens.

Results for Cc1ccc(S(=O)(=O)NCC(=O)OCC(=O)N2CCN(C(=O)c3ccco3)CC2)cc1C ?
CHO parental Ca: -2; OX1R antag-1: 27; OX1R antag-2: -5

How did COc1ccc(-n2c(CN3CCN(c4ccccc4OC)CC3)nc3ccc([N+](=O)[O-])cc3c2=O)c(OC)c1 do in these assays?
GPR7 antag: -16

What do the screens show for `CCOC(=O)/C(C#N)=C/c1c[nH]c2ccccc12`?
CHO parental Ca: -4; TRPML3 agonist: 0; OX1R antag-1: 51*; GPR7 antag: -7; TRPN1 ag: -2; OX1R antag-2: -5

Results for Cc1cc(C)c2[nH]c(=O)c(CN(Cc3cccs3)C(=S)NCC3CCCO3)cc2c1 (centres undefined) ?
CHO parental Ca: -12; TRPML3 agonist: 0; OX1R antag-1: 12; GPR7 antag: -14; TRPN1 ag: 1; OX1R antag-2: -33

How did CN(C)CCNC(=S)Nc1ccc(Br)cc1 do in these assays?
CHO parental Ca: -2; TRPML3 agonist: 1; OX1R antag-1: 12; GPR7 antag: 2; TRPN1 ag: 3; OX1R antag-2: -7

How did CC(C)C(=O)Nc1ccc(-c2csc(-c3ccccc3)n2)cc1 do in these assays?
CHO parental Ca: 41*; TRPML3 agonist: 0; OX1R antag-1: 18; GPR7 antag: 0; TRPN1 ag: 1; OX1R antag-2: 13

Results for CN(C)n1cccc1/C=C(\C#N)S(=O)(=O)c1ccc(Cl)cc1 ?
CHO parental Ca: 65*; TRPML3 agonist: 0; OX1R antag-1: 25; GPR7 antag: -22; TRPN1 ag: 0; OX1R antag-2: 63*

Results for O=C(CN1C(=O)c2ccc([N+](=O)[O-])cc2C1=O)NC1CCS(=O)(=O)C1 (centres undefined) ?
CHO parental Ca: 4; OX1R antag-1: 56*; OX1R antag-2: -6

What do the screens show for `CCN1C(=O)c2c(C)nc3ccccc3c2C1=O`?
CHO parental Ca: -14; TRPML3 agonist: 0; OX1R antag-1: 39*; GPR7 antag: -9; TRPN1 ag: 0; OX1R antag-2: -20

How did CC1(C)CC(N2CCN(c3ccccc3)CC2)=CC(=[N+]2CCCC2)C1 do in these assays?
CHO parental Ca: -13; TRPML3 agonist: 0; OX1R antag-1: 8; GPR7 antag: 6; TRPN1 ag: 1; OX1R antag-2: 21

How did COc1ccc(-n2sc3ccc(F)cc3c2=O)cc1 do in these assays?
CHO parental Ca: 65*; OX1R antag-1: 7; OX1R antag-2: 42

What do the screens show for `COc1cc(OC)cc(-c2nc3cc(C)ccc3o2)c1`?
CHO parental Ca: -16; TRPML3 agonist: 0; OX1R antag-1: 42*; GPR7 antag: -14; TRPN1 ag: -2; OX1R antag-2: -3

What do the screens show for `O=Cc1c(Sc2ccccc2)nc2ccccn2c1=O`?
CHO parental Ca: 18; TRPML3 agonist: 0; OX1R antag-1: 55; GPR7 antag: -4; TRPN1 ag: -2; OX1R antag-2: -9

How did CCN(CC)c1ccc(-n2cc3c(=O)n(C)c(=O)n(C)c3c2)cc1 do in these assays?
CHO parental Ca: -15; TRPML3 agonist: -2; OX1R antag-1: 74*; GPR7 antag: 0; TRPN1 ag: 0; OX1R antag-2: 12

How did O=C1c2ccccc2/C(=C\C#Cc2ccccn2)N1c1ccccc1 do in these assays?
CHO parental Ca: -12; OX1R antag-1: 17; OX1R antag-2: 47

Results for Cc1ccc2[nH]c3c(NCc4ccco4)ncnc3c2c1 ?
CHO parental Ca: -6; TRPML3 agonist: 5; OX1R antag-1: 50*; GPR7 antag: -3; TRPN1 ag: 8; OX1R antag-2: -6

What do the screens show for `COc1ccc(OCC(=O)NNC(=S)NC(=O)C2CCCCC2)cc1`?
CHO parental Ca: -8; OX1R antag-1: 26; GPR7 antag: -9; OX1R antag-2: -8

Results for CCc1ccc(S(=O)(=O)/N=C2\C=C(Nc3cccc(C(=O)O)c3)C(=O)c3ccccc32)cc1 ?
CHO parental Ca: -7; OX1R antag-1: 46*; GPR7 antag: -16; OX1R antag-2: -13

How did COc1ccc(C(NC(=O)c2c(F)c(F)c(F)c(F)c2F)c2ccccc2)cc1 (centres undefined) do in these assays?
CHO parental Ca: -23; TRPML3 agonist: 0; OX1R antag-1: 15; GPR7 antag: 31*; TRPN1 ag: -2; OX1R antag-2: -6

How did Cn1c(=O)c2c(nc(NN=C3CCCC3)n2C)n(C)c1=O do in these assays?
CHO parental Ca: -11; TRPML3 agonist: 0; OX1R antag-1: 48*; GPR7 antag: 1; TRPN1 ag: -3; OX1R antag-2: -19

What do the screens show for `COc1ccccc1OC(C)C(=O)N1CCC(Cc2ccccc2)CC1` (centres undefined)?
CHO parental Ca: -5; OX1R antag-1: 14; GPR7 antag: 4; OX1R antag-2: -15

What do the screens show for `CN(C)/C=C/c1oc2ccc(O)cc2c1[N+](=O)[O-]`?
CHO parental Ca: -8; TRPML3 agonist: -1; OX1R antag-1: 52*; GPR7 antag: -5; TRPN1 ag: -2; OX1R antag-2: -7

What do the screens show for `COc1ccc(C(=O)COC(=O)CCNS(=O)(=O)c2ccccc2)c(OC)c1`?
CHO parental Ca: -13; OX1R antag-1: 11; OX1R antag-2: -17

Results for CN(C(=O)CS(=O)(=O)c1cn(CC(=O)N2CCCC2)c2ccccc12)c1ccccc1 ?
CHO parental Ca: -16; OX1R antag-1: 13; GPR7 antag: -22; OX1R antag-2: -17

What do the screens show for `Cn1cnc(NCc2ccccc2)c1[N+](=O)[O-]`?
CHO parental Ca: -6; TRPML3 agonist: 0; OX1R antag-1: 20; GPR7 antag: 14; TRPN1 ag: 2; OX1R antag-2: -13

Results for Cc1sc2ncnc(N3CCC(C(=O)Nc4sc5c(c4C(N)=O)CCC(C)C5)CC3)c2c1C (centres undefined) ?
CHO parental Ca: -25; OX1R antag-1: 8; OX1R antag-2: -31

Results for O=c1ccc2c(-c3ccccc3)c3ccc(O)cc3oc-2c1 ?
CHO parental Ca: 101*; OX1R antag-1: 19; GPR7 antag: 23; OX1R antag-2: 107*

What do the screens show for `O=C(CSc1ccccc1F)NCC(c1cccs1)N1CCOCC1` (centres undefined)?
CHO parental Ca: -17; OX1R antag-1: -3; OX1R antag-2: -1
